Cneo AK release: Cryptococcus neoformans cell lysis inducers, primary screen, AK release luminescence, single concentration; 360,000 compounds, 0.2% hits; lysis activity, % at 15 µM; C. neoformans lysis, adenylate kinase release luminescence, 4 h; normalised: neutral wells 0, clomiphene wells 100;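 active = mean lysis activity across replicates of at least 80%, whatever share of replicates individually reach that level; inactive = mean lysis activity below 80%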
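Test system: log-phase Cryptococcus neoformans yeast cells. Input: 5 × 10^6 yeast cells/mL. Medium: fresh YPD growth medium. Doses: single dose. Incubation: static 4 h at 37 °C with compound, 1 h detection. Measured by: luminescent adenylate kinase detection reagent. Read-out: signal increase indicating cell lysis. Benchmarks: Clomiphene.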
miR-122 sensor: miR-122 Renilla sensor signal increase in Huh7, primary screen, miR-122 inhibitor project, cell-based, single point, plate reader; Huh7 miR-122 Renilla luciferase sensor, 48 h; neutral wells = 0, positive control = 100; activation (reporter increase), % at 12.5 µM; 340,000 compounds, 0.3% hits; AID 602342, 2012;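 active = mean replicate activation score at least 90 and every replicate individually at or above 90; inconclusive = only one of the two criteria met; inactive = neither criterion met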;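 note: higher luciferase means less miR-122 activity so hits act as miR-122 inhibitors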
DENV2 CPE: inhibitors of DENV2 cytopathic effect, primary screen, cell-based, plate reader, single concentration | DENV2-infected cells, cytopathic effect rescue | CPE inhibition, % at 9.99 µM | 350,000 compounds, 1.7% hits; in the data active = CPE inhibition above about 20%, passing the limit was not always enough; inconclusive = no clear call, values can overlap the other calls; tested in BHK-21 cells;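 note: 0% = median of neutral control wells and 100% = median of positive control wells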
Ecoli rRNA inh: reduced GFP signal of wild-type E. coli, primary screen, bacterial rRNA inhibitor project, GFP/RFP fluorescence, OD600, single point; E. coli WT GFP vs humanized-ribosome RFP mutants, 24 h; active compounds read low; DMSO median 0, no signal -100; GFP signal change (wild-type ribosome), % (no concentration beside the values); 350,000 compounds, 1.6% hits; AID 720706, 2013;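 active = significant combined selectivity score with lowered wild-type GFP, culture density cut under 30%, mutant RFP and density less affected; inactive = any of these conditions unmet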
E-sel inducer: E-selectin induction in HUVECs, primary screen, imaging, HUVEC, immunofluorescence imaging, single point | normalized: neutral wells 0, TNF-alpha wells 100 | activation, % at 7.58 µM | 260,000 compounds, 0.37% hits | AID 686992, 2013;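 active = mean E-selectin-positive cell signal at least 10% of the positive control, reached in at least 60% of replicates, without over 20% cell loss; inconclusive = no rule given, readout overlaps actives, possibly toxicity-flagged; inactive = the rest, including those meeting only one limit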
Target sequence (P16581 whole entry, looked up): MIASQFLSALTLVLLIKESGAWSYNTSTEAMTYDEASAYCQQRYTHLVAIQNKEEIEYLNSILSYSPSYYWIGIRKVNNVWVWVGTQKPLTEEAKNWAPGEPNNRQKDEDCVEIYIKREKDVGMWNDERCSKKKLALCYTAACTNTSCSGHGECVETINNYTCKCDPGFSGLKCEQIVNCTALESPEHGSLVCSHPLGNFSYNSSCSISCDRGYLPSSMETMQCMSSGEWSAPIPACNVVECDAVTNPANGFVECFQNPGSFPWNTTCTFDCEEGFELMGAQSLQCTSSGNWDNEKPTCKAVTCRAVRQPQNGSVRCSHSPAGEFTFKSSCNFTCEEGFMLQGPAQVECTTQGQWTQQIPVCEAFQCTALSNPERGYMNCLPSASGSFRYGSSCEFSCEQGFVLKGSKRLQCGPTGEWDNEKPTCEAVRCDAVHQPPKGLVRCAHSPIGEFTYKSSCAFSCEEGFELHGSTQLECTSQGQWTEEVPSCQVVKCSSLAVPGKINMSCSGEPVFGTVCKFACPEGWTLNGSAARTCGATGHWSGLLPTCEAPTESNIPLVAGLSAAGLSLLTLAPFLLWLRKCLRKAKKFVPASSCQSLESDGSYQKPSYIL
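System: HUVEC, human umbilical vein endothelial cells; quantity: 3,000 cells/well; buffer or medium: EGM-2 medium, gelatin-coated wells; dosing: single-point compound dose; detection: immunofluorescence imaging; evaluation: % PE-positive cells; benchmarks: TNF-alpha, DMSO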
An asterisk follows results filed as active; ? = inconclusive; . = no result given; ! = a repeat was not active; [ ] = dose if it differs, or a comment. Sampled rows, rich in hits. Any-hit rate of the full collection: about 3.1%.

SMILES	Cneo AK release	miR-122 sensor	DENV2 CPE	Ecoli rRNA inh	E-sel inducer
Cc1cccc(-c2ccc(C3[C@H]4CNC[C@@H]3N4C(=O)Nc3ccc(F)cc3)cc2)c1 (stereo partly drawn)	.	.	28*!	2	0
CCc1cccc(NS(=O)(=O)c2ccc3c(c2)n(C)c(=O)n3C)c1	-2	117*	0	2	0
O=C(N[C@H]1CC[C@@H](CCNS(=O)(=O)c2ccc(F)cc2)O[C@H]1CO)C1CCCC1	1	19[16.7 µM]	21*	-3	-1
Cn1cc([N+](=O)[O-])c(C(=O)Nc2ccc3nc(-c4ccccc4)[nH]c3c2)n1	-3	8	.	5	.
COc1ccc(C(=O)OCC(=O)NCc2cccs2)c(OC)c1OC	22	-3	-3	4	0
O=C(CCNC(=O)N1CC(=O)Nc2ccccc21)NCc1ccc(F)cc1	-1	1	-6	1	.
COc1ccc(Nc2nc3ccc(OC)cc3s2)cc1	.	.	2	-26*	.
COc1ccccc1CN1CC(C(=O)NCc2nccn2C)CCC1=O (stereo not drawn)	-1	3	31*	5	.
O=C(CN1CCN(c2ccc(O)cc2)CC1)Nc1ccccc1C(=O)NCCc1ccccc1	3	2	-5	-25*	66*
C[C@H]1CN([C@@H](C)CO)C(=O)c2cccc(NC(=O)C3CCCCC3)c2O[C@H]1CN(C)Cc1ccc2c(c1)OCO2	3	17[16.7 µM]	23*	6	1
O=Cc1cn(CCOc2ccccc2F)c2ccccc12	-8	-12	-3	-42*	.
CCS(=O)(=O)Nc1ccc2c(c1)C(=O)N(C)C[C@H](OC)[C@H](C)CN(C(C)=O)[C@H](C)CO2	54	-17[16.7 µM]	24*	0	0
COc1ccc(/C=N/n2c(C)nc3ccccc3c2=O)cc1	-3	-1	5	1	31*
COc1ccc(NC(=O)Nc2cccc3c2O[C@@H](CN(C)C(=O)NC2CCCCC2)[C@@H](C)CN([C@H](C)CO)C3=O)cc1	52	-2[16.7 µM]	3	-4	38*
COc1cccc(S(=O)(=O)N[C@H]2CC[C@@H](CC(=O)NCc3ccccc3)O[C@@H]2CO)c1	2	.	9	0	0
CCOc1cc(CNCCN2CCOCC2)ccc1OCc1ccccc1Cl	5	-10	29*	-13	.
CCOC(=O)Nc1ccc(S(=O)(=O)Nc2nc(C)cc(C)n2)cc1	0	0	.	5	.
O=C(CSc1ncc(-c2ccccc2)[nH]1)Nc1ccccc1	-1	-3	-2	-32*	.
CCN(c1cccc2ccccc12)S(=O)(=O)c1ccc(Cl)nc1	-3	-2	1	-22*	.
C[C@H](CO)N1C[C@H](C)[C@H](CN(C)CC2CCCC2)Oc2ncc(C#Cc3ccccn3)cc2C1=O	.	-11[16.7 µM]	.	3	-2
C[C@@H]1CN([C@H](C)CO)C(=O)c2cc(NC(=O)Nc3ccccc3)ccc2O[C@@H]1CN(C)S(=O)(=O)c1ccc(Cl)cc1	0	100*[16.7 µM]	-5	1	3
O=C(Nc1cccc(Cl)c1)N1C[C@H]2[C@@H](c3ccccc31)[C@@H](CO)N2C(=O)c1cccnc1	7	-5[16.7 µM]	-9	-16	0
Cc1ccc(S(=O)(=O)NC(=O)C2(C)CCN2C(=O)c2ccc(C(F)(F)F)nc2C)cc1 (stereo not drawn)	0	0	51*	6	0
COc1ccccc1NC(=O)N1CC(=O)N2[C@H](CO)[C@@H](c3ccc(-c4ccc(F)cc4)cc3)[C@H]2C1	.	.	29*	2	0
COc1ccc(/C=N/NC(=O)c2nnn(-c3nonc3N)c2-c2cccs2)cc1OC	-1	2	1	7	.
SMILES	Cneo AK release	miR-122 sensor	DENV2 CPE	Ecoli rRNA inh	E-sel inducer
COc1cccc(C(=O)Nc2ccc(C(=O)O)cc2)c1	2	113*	.	.	.
COc1ccc2c3c([nH]c2c1)[C@@H](CO)N(Cc1ccccc1OC)CC31CN(C)C1	.	.	-6	-1	0
C[C@H](O)C#Cc1ccc2c(c1)O[C@@H](CN(C)CC1CCOCC1)[C@@H](C)CN([C@@H](C)CO)S2(=O)=O	0	-4[16.7 µM]	-5	3	-6
COc1ccc2c3c([nH]c2c1)[C@@H](CO)N(C)CC31CN(C(=O)c2cccnc2)C1	.	.	.	1	.
COc1ccc(C[C@@H]2CCc3cnnn3COC[C@H](C)NC2=O)cc1	.	.	.	4	.
CCCN(C)C[C@@H]1Oc2cc(-c3cccc(F)c3)ccc2S(=O)(=O)N([C@@H](C)CO)C[C@@H]1C	.	-1[16.7 µM]	.	-4	2

From PubChem
